Hits are enriched below; roughly 0.73% of the tested compounds scored in any of these assays.
Tn7 DDE FP – inhibitors of Tn7 peptide binding to human fibrin DD(E). P02675. hit rate 0.13% among 370,000. inhibition, % at 8.3 µM. AID 720508. FP displacement of FITC-Tn7 peptide from fibrin DD(E); 0% = median of compound wells per plate;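 active = inhibition above the mean of compounds falling within the control limits plus 3 SD of them, cut at about 14% in these data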;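 note: 0% = plate median of compound wells and 100% = 10 µM Aha-Tn7 peptide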
Target sequence (P02675 whole entry, looked up): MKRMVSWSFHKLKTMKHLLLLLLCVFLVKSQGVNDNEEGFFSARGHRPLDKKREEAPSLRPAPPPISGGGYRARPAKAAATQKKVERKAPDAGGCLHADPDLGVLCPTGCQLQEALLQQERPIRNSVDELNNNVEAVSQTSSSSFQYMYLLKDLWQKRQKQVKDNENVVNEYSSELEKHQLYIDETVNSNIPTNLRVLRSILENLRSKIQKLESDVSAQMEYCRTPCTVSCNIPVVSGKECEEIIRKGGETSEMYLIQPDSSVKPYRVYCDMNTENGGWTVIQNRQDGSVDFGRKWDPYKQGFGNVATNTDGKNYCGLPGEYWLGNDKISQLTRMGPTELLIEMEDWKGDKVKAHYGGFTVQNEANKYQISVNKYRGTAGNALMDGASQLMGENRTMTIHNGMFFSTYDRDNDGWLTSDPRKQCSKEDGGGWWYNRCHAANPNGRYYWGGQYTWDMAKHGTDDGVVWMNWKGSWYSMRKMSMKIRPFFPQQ
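Test system – human fibrin DD(E) · Times – 10 min preincubation, 3 h with tracer, room temperature · Detection – fluorescence polarization of the labelled Tn7 tracer · Measure – percent inhibition normalized to high-control wells · Benchmarks – high control wells with 10 µM unlabelled Aha-Tn7 peptide (full inhibition) · Repeats – singlicate testing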
C-LANA FP – inhibitors of KSHV LANA C-terminal domain DNA binding | AID 504423 | hit rate 0.078% among 340,000 | MBP-C-LANA/FAM-LBS DNA binding, fluorescence polarization | inhibition, % at 9 µM;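 active = highest replicate inhibition at or above 60% at 9 µM, even if other replicates fall short; inactive = all replicates below 60% inhibition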;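 note: 0% = neutral control wells and 100% = 4 µM acridine orange control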
Keap1-Nrf2 PPI – disrupts human Keap1 binding to Nrf2 peptide | Keap1 Kelch-Nrf2 peptide fluorescence polarization, 1536-well | hit rate 0.15% among 340,000 | inhibition, % at 9.4 µM | Q14145; in the data active = inhibition above about 12%;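 note: human Keap1 Kelch domain with fluorescein labeled Nrf2 9mer peptide probe; 0% = neutral control wells and 100% = peptide positive control; higher means more block of Keap1 binding to Nrf2 peptide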
DDE Tn6 FP inh – disrupts Tn6 cyclic peptide binding to fibrin D-Dimer-E complex | Fibrin DD(E) TRITC-Tn6 fluorescence polarization displacement | inhibition, % at 8.3 µM | hit rate 0.21% among 370,000 | P02675;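 active = inhibition above a per-campaign cutoff: mean of compounds within control limits plus 3 SD, cut at about 15% in these data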;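 note: 0% = median of all compound wells on the plate and 100% = blocking peptide control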
Cardiac RTF inh – cardiac RTF calcium desensitization; inhibition, % at 7.15 µM; AID 493244; IANBD-labeled cardiac RTF, Ca2+ fluorescence; hit rate 0.12% among 340,000; P19429+P45379;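 active = inhibition above the mean inhibition of all tested compounds plus 3 SD, cut at about 17% in these data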;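 note: assay run at fixed EC70 calcium of 1.6 mM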
cardiac RTF act – increases calcium sensitivity of human cardiac regulated thin filaments. IANBD-labeled TnC RTF fluorescence at EC20 calcium; 0% EC20 calcium, 100% full calcium. activation, % at 7.2 µM. hit rate 0.24% among 340,000. AID 493008;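 active = activation above the mean over all tested compounds plus 3 SD, cut at about 30% in these data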;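 note: rise in fluorescence read as greater calcium sensitivity of cardiac thin filaments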
RTF Ca inh conf – confirmation of inhibitors of cardiac thin filament calcium sensitivity. hit rate 8% among 360. shares compounds with Cardiac RTF inh. reconstituted cardiac thin filaments, calcium sensitivity fluorescence. inhibition, % at 7.15 µM; in the data active = inhibition above about 18%
Numbers without * were called inactive.

For COc1ccc(-n2nc3c(N4CCC(C(=O)NCc5ccccc5C)CC4)nnc(C)c3c2C)cc1 the results were C-LANA FP 6.6, Keap1-Nrf2 PPI -1.9, Cardiac RTF inh -8.9 and cardiac RTF act -6.6.
For CCN1C(=O)/C(=C/C=C2/SCCN2C)SC1=S the results were Tn7 DDE FP -13.9, C-LANA FP -1.1, Keap1-Nrf2 PPI -7.0, DDE Tn6 FP inh -0.4, Cardiac RTF inh -128.2 and cardiac RTF act 135.9*.
`CC(C)(C)NC(=O)C(c1ccccn1)N(C(=O)c1csnn1)C1CCCCC1` (centres undefined) gave Tn7 DDE FP -3.4, C-LANA FP -0.7, Keap1-Nrf2 PPI 3.1, DDE Tn6 FP inh -2.9, Cardiac RTF inh 2.5 and cardiac RTF act 12.6.
For O=C(NCc1cccnc1)c1cc(C(=O)C2CC2)c[nH]1 the results were Tn7 DDE FP 1.3, C-LANA FP -0.6, Keap1-Nrf2 PPI -0.5, DDE Tn6 FP inh -1.2, Cardiac RTF inh 21.9*, cardiac RTF act 5.1 and RTF Ca inh conf -2.2.
`CCc1oc2ccccc2c1C(=O)c1cc(Br)c(O)c(Br)c1` gave Tn7 DDE FP -3.6, C-LANA FP 8.8, Keap1-Nrf2 PPI -2.2, DDE Tn6 FP inh -13.8, Cardiac RTF inh 17.8*, cardiac RTF act -11.7 and RTF Ca inh conf 1.2.
`CC1(C)CC(=O)N(CC(=O)N2CCN(c3cccc(C(F)(F)F)c3)CC2)c2ccccc2S1(=O)=O` gave Tn7 DDE FP 9.2 and DDE Tn6 FP inh -4.2.
For CCn1c(=O)c(C(=O)CN2CCCc3ccccc32)c(N)n(Cc2ccccc2)c1=O the results were Tn7 DDE FP -5.0, C-LANA FP 0.6, Keap1-Nrf2 PPI -5.1, DDE Tn6 FP inh 2.0, Cardiac RTF inh -67.1 and cardiac RTF act 31.5*.
Screening CCc1cc(C(=O)N=Nc2c(O)[nH]c3ccc([N+](=O)[O-])cc23)c2ccccc2n1 returned Tn7 DDE FP -3.1, C-LANA FP -0.5, Keap1-Nrf2 PPI -0.2, DDE Tn6 FP inh -7.2, Cardiac RTF inh 17.2*, cardiac RTF act -3.9 and RTF Ca inh conf -7.3.
`COc1ccc(-[n+]2c(C)cc(/C=C3\Sc4ccccc4N3C)cc2C)cc1` gave Tn7 DDE FP -24.2, C-LANA FP -10.7, Keap1-Nrf2 PPI -19.5, DDE Tn6 FP inh 0.5, Cardiac RTF inh -55.2 and cardiac RTF act 44.3*.
`O=C(C1CC1)N1CCc2cc(Br)cc(S(=O)(=O)NCc3ccco3)c21` gave Tn7 DDE FP 2.6, C-LANA FP 1.6, Keap1-Nrf2 PPI -12.8, DDE Tn6 FP inh 4.2, Cardiac RTF inh 17.3*, cardiac RTF act -5.1 and RTF Ca inh conf -3.6.
Screening CC(C)(C)C(=O)Nc1ncccc1C(O)c1cccc(C(F)(F)F)c1 (centres undefined) returned Tn7 DDE FP 5.5, C-LANA FP 0.4, Keap1-Nrf2 PPI 0.5, DDE Tn6 FP inh 3.6, Cardiac RTF inh 18.9*, cardiac RTF act -9.6 and RTF Ca inh conf -1.2.
`CCn1c2ccccc2c2cc(NC(=O)COC(=O)c3cccc(F)c3)ccc21` gave Tn7 DDE FP 1.0 and DDE Tn6 FP inh 7.0.
`N=c1c(C(=O)NC2CCCC2)cc2c(=O)n3ccccc3nc2n1CCCN1CCOCC1` gave Tn7 DDE FP 3.6, C-LANA FP 0.0, Keap1-Nrf2 PPI 2.4, DDE Tn6 FP inh 4.8, Cardiac RTF inh -8.6 and cardiac RTF act -3.9.
COc1ccccc1OCC(O)COC(N)=O (centres undefined) was read as Tn7 DDE FP 2.4, C-LANA FP 3.4, Keap1-Nrf2 PPI -5.2, DDE Tn6 FP inh 5.4, Cardiac RTF inh 17.6*, cardiac RTF act -0.8 and RTF Ca inh conf 2.0.
For COc1ccc(C2=CC3=C(Br)C(=O)C(C)(OC(=O)c4cccs4)C(=O)C3=CO2)cc1 (centres undefined) the results were Tn7 DDE FP -0.9, C-LANA FP 3.6, Keap1-Nrf2 PPI -4.3, DDE Tn6 FP inh 5.6, Cardiac RTF inh 19.8*, cardiac RTF act -18.5 and RTF Ca inh conf 0.3.

Source: PubChem BioAssay
